Results as given in paper PMC10099996 (Chembiochem, 2022).
≈ marks a conversion by molar mass, not a printed value.

Experiments:
E. faecium E980 = test: MIC determination; format: cell-based; conditions: Table 1; lysogeny broth (LB) supplemented with 0.3 mM ZnSO4; 37 °C, 18 h; visual inspection; median of a minimum of triplicates
Outline: (§1)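 Strains from glycerol stocks are grown overnight on blood agar at 37 °C. A single colony goes into TSB and grows at 37 °C to OD600 0.5, then is diluted 100-fold in ZnSO₄-supplemented LB to 10⁶ CFU mL⁻¹. Test compounds are 2-fold serially diluted in the same medium, in triplicate, and mixed with an equal volume of inoculum. Plates are sealed under breathable membranes and incubated 18 h at 37 °C, shaking at 600 rpm. MIC is read visually.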

S. simulans 22 = test: MIC determination; format: cell-based; conditions: Table 1; lysogeny broth (LB) supplemented with 0.3 mM ZnSO4; 37 °C, 18 h; visual inspection; median of a minimum of triplicates
Outline: as §1

S. aureus USA300 (MRSA) = test: MIC determination; format: cell-based; conditions: Table 1; lysogeny broth (LB) supplemented with 0.3 mM ZnSO4; 37 °C, 18 h; visual inspection; median of a minimum of triplicates
Outline: as §1

[1] = system: S. aureus ATCC 29213 (MSSA); test: MIC determination; format: cell-based; conditions: Table 1; lysogeny broth (LB) supplemented with 0.3 mM ZnSO4; 37 °C, 18 h; visual inspection; median of a minimum of triplicates
Outline: as §1

[2] = formation in vivo limits systemic applications; cited from earlier work
[3] = degradation product of bacitracin A; cited from earlier work

| Molecule | MIC E. faecium E980 (E. faecium E980) [µg/mL] | MIC S. simulans 22 (S. simulans 22) [µg/mL] | MIC S. aureus USA300 (MRSA) (S. aureus USA300 (MRSA)) [µg/mL] | MIC S. aureus ATCC 29213 (MSSA) [1] [µg/mL] | nephrotoxicity [2] | antibiotic activity [3] |
| --- | --- | --- | --- | --- | --- | --- |
| CN[C@H](CC(C)C)C(=O)N[C@H]1C(=O)N[C@@H](CC(N)=O)C(=O)N[C@H]2C(=O)N[C@H]3C(=O)N[C@H](C(=O)N[C@H](C(=O)O)c4cc(O)cc(O)c4-c4cc3ccc4O)[C@H](O)c3ccc(c(Cl)c3)Oc3cc2cc(c3O[C@@H]2O[C@H](CO)[C@@H](O)[C@H](O)[C@H]2O[C@H]2C[C@](C)(N)[C@H](O)[C@H](C)O2)Oc2ccc(cc2Cl)[C@H]1O [Vancomycin] | 0.5 (≈ 0.345 µM) | 0.5 (≈ 0.345 µM) | 2 (≈ 1.38 µM) | 1 (≈ 0.69 µM) |  |  |
| bacitracin F |  |  |  |  | nephrotoxic | inactive |
